# OX1R antag-1 = OX1R (human) antagonism; O43613; OX1R-expressing cells, FRET antagonist read-out; inhibition, % at 6.6 µM; 330,000 compounds, 1.8% hits; AID 485270; in the data active means inhibition mostly above about 38%, no sharp cut-off; inactive means mostly below about 40%;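 further: 0% = agonist challenge alone and 100% = reference antagonist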
# Target sequence (O43613 whole entry, looked up): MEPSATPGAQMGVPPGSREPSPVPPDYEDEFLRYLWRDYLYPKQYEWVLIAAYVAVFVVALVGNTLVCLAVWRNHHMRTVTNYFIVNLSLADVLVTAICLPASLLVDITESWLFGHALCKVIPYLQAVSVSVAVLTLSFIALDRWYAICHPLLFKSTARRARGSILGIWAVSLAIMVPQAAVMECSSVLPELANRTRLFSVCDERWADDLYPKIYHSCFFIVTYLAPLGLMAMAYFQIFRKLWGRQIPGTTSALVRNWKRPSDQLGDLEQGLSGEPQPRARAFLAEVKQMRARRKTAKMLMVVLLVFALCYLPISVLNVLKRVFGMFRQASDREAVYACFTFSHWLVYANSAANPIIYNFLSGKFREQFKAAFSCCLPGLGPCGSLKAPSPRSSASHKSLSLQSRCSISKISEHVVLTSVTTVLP
# MPTP block = permeability transition pore inhibition; isolated mouse mitochondria, Ca2+ swelling absorbance, 30 min; inhibition, % at 10 µM; 360,000 compounds, 1.4% hits; AID 602449;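 active means inhibition of 50% or more, scaled per plate between neutral and stimulator controls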;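 further: 0% = DMSO wells given calcium and 100% = 1 mM EGTA wells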
# CHO parental Ca = counter-screen: ATP calcium response change in parental CHO cells. AID 463079. 330,000 compounds, 0.63% hits. parental CHO-K1, ATP-induced calcium, Fluo-8 fluorescence. inhibition, % at 5.6 µM;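 active means inhibition above that plate's mean sample inhibition plus 3 SD, cut at about 26% in these data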;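 further: 0% = ATP-challenged DMSO wells and 100% = DMSO wells without ATP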
#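 Material: parental CHO cells / Compound: single nominal dose of 5.6 µM per compound / Signal: Fluo-8 fluorescence / Replicates: singlicate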
# GPR7 antagonist = human neuropeptides B/W receptor 1 antagonism; GPR7-expressing cells, fluorescence antagonist assay; inhibition, % at 4.4 µM; 290,000 compounds, 1.1% hits; AID 1861; in the data active means inhibition above about 16%, passing the limit was not always enough;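 further: cells stimulated with the agonist NPW; 0% = agonist with vehicle and 100% = vehicle without agonist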
# OX1R antag-2 = human HCRTR1 antagonism. O43613. CHO/OX1R cells, Fluo-8 calcium fluorescence, orexin A. 330,000 compounds, 0.43% hits. inhibition, % at 5 µM;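 active means inhibition above its plate's threshold, mean inhibition of all tested compounds on the plate plus 3 SD, cut at about 37% in these data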;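 further: 0% = orexin A challenge wells and 100% = SB-334867-A antagonist wells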
# * marks the source's active call; other numbers are inactive results; / = no result given. In the library only some 3.8% were active in any assay of this set; here they are far more common.
SMILES,OX1R antag-1,MPTP block,CHO parental Ca,GPR7 antagonist,OX1R antag-2
O=C(NC1CCCCC1)C1c2ccccc2OCC(=O)N1Cc1cccnc1 (stereo not given),/,-1,/,/,/
COc1ccccc1C(=O)N/C(=C\c1cn(C)c2ccccc12)C(=O)N1CCCC1,50*,-2,-14,-10,8
CC(C)n1cnc2c(NCc3ccccc3)cc(N[C@H](C)CO)cc21,75*,1,-12,/,6
COc1cccc(/C=C/C(=O)Nc2ccc3c(c2)OCCO3)c1OC,15,-2,-4,2,-14
CC(=O)c1c2c3c(c(Br)ccc3n(C)c1=O)C(=O)c1ccccc1-2,56*,-1,-18,8,-4
O=S(=O)(c1ccc(NC(=S)N2CCCCC2CO)cc1)N1CCOCC1 (stereo not given),/,-2,/,/,/
Cc1cc(C)n2nc(SCC(=O)Nc3ccc(F)cc3[N+](=O)[O-])nc2n1,29*,0,-14,/,-19
O=C(c1ccc([N+](=O)[O-])cc1)N1CCN(C(=O)c2cccnc2)CC1,53*,0,12,-1,-15
COc1cccc(C(=O)C[n+]2cccc3cc(OC)ccc32)c1,34*,-2,-13,/,-17
COc1ccc2sc(-c3ccc(N(C)C)cc3)c(C#CCCO)c2c1,51*,3,-11,/,34
COc1ccc(C(=O)NNC(=S)NC(=O)c2ccc(F)cc2)cc1Br,4,22,29,/,48*
Cc1nn(-c2nc3ccccc3s2)c(C)c1Oc1ccccc1O,38,4,32*,-9,67*
CCC1CCCCN1CCCNC(=O)c1ccc(CS(=O)(=O)c2ccccc2OC)o1 (stereo not given),9,-2,-11,-5,1
O=C(COC(=O)c1ccc[n+]([O-])c1)Nc1ccc([N+](=O)[O-])cc1C(F)(F)F,33*,17,-4,/,-12
CCOC(=O)/C=C/[C@H]1CCc2cccc(C)c2O1,2,3,-10,/,-21
O=C(COC(=O)c1cc([N+](=O)[O-])ccc1N1CCOCC1)NC1CCCCC1,53*,0,-20,/,-28
Cc1cc(C)c(C(=O)CSc2nc3ccccc3c(=O)[nH]2)cc1C,34,-3,-18,-15,-19
CS(=O)(=O)N(CC(=O)N1CCN(Cc2ccccc2)CC1)Cc1ccccc1,9,0,2,16*,-4
Cc1cc(SCC(=O)N(C)C2CCCCC2)nc2ccccc12,36*,-2,-14,/,-3
CC(=O)c1cccc(NC(=O)C2CCCN2S(=O)(=O)c2cccs2)c1 (stereo not given),/,0,/,/,/
CC(C)(C)c1ccc(-n2ncc3c2CCCC3NC(=O)C2(C(N)=O)CC2)cc1 (stereo not given),7,49,43*,16,22
O=C(Nc1cccc(F)c1)NC1(C(=O)N2CCOCC2)CCCCC1,2,0,-5,-2,0
O=S(=O)(Cc1ccccc1)N=Nc1c(O)[nH]c2ccc(Br)cc12,48,0,-5,2,-2
Oc1ccccc1-c1cc(-c2ccc(F)cc2)n[nH]1,16,33,-13,-10,-22
Cc1cc(OCC(O)CN(C)C(=O)C(C)Oc2ccccc2)ccc1Cl (stereo not given),48*,1,-14,15,12
SMILES,OX1R antag-1,MPTP block,CHO parental Ca,GPR7 antagonist,OX1R antag-2
NC(=O)C1CCN(C2=C(NS(=O)(=O)c3ccc(Br)cc3)C(=O)c3ccccc3C2=O)CC1,76*,2,-18,-2,-17
CC(=O)N[C@@H](Cc1c[nH]c2ccccc12)C(=O)OCC(=O)Nc1ccc(Cl)c(S(=O)(=O)N(C)C)c1,54*,0,5,10,23
COc1ccc(OC)c(NC(=O)COC(=O)c2c3c(nc4ccccc24)CCCC3)c1,57*,-1,10,-7,33
CCOC(=O)/C(C#N)=C/C=C1\C=Cc2ccccc2N1CC,64,2,-5,4,-18
CC(C)(C)C(C(=O)NCc1ccccc1)N1CCN(C(=O)C2CCCO2)CC1 (stereo not given),/,6,/,/,/
CCN(CC)C(=O)c1cccc2nc3ccccc3nc12,72*,1,-18,-2,-36
CN1c2ccsc2C(O)=C(C(=S)Nc2ccc(F)c(Cl)c2)S1(=O)=O,50*,45,-11,2,-5
Cc1ccc(-n2c3nc(=O)n(C)c(=O)c-3cc3ccccc32)cc1,50*,3,-18,-4,-10
